Measurements published in ChEMBL document CHEMBL5678808, “Human target validation of phosphoinositide 3-kinase (PI3K)β: effects on platelets and insulin sensitivity, using AZD6482 a novel PI3Kβ inhibitor” (J Thromb Haemost, 2012).
Activity calls are given as the source filed them. The calls are words filed in the database; no cut-off is given here.

Tests used:
[1] = biological target: Serine-protein kinase ATM (Homo sapiens, UniProt Q13315); assay: Inhibition of ATM (unknown origin)
[2] = biological target: SRSF protein kinase 1 (Homo sapiens) (UniProt Q96SB4); assay: Inhibition of human SRPK1 at 10 uM relative to control
[3] = biological target: Lymphokine-activated killer T-cell-originated protein kinase (Homo sapiens) (UniProt Q96KB5); assay: Inhibition of human PBK at 10 uM relative to control
[4] = biological target: Eukaryotic elongation factor 2 kinase (Homo sapiens) (UniProt O00418); assay: Inhibition of human EF2K at 10 uM relative to control
[5] = Protein binding in human plasma assessed as unbound fraction; type: ADME, cell-free
[6] = Toxicity in Sprague-Dawley rat assessed as change in blood pressure at 1000 ug/kg, iv for 2 mins followed by 50 ug/kg/min, iv for 28 mins; type: organism-based; details: in vivo, 1 mg/kg, 0.5 h, time 30 min
How it was run: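 Blood pressure was monitored in anesthetized rats during hyperinsulinemic–euglycemic clamps. There was an initial control period, then i.v. drug at 1000 μg kg−1 + 50 μg kg min−1 or 6000 μg kg−1 + 300 μg kg min−1. Heart rate was also recorded.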

[7] = biological target: Serine/threonine-protein kinase N2 (Homo sapiens) (UniProt Q16513); assay: Inhibition of human PRK2 at 10 uM relative to control
Rattus norvegicus [8] = assay: Insulin sensitizing activity in Sprague-Dawley rat hyperinsulinemic-euglycemic glucose clamp model assessed as total insulin level during infusion of human insulin at 1000 ug/kg/min, iv for 2 mins followed by 50 ug/kg/min, iv for 28 mins measured during clamp 1 (reference value: 2.2 +/- 0.1 nM); type: functional; details: time 30 min, 0.5 h
How it was run: (§1)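 Anesthetized rats; hyperinsulinemic–euglycemic clamp with human insulin infused. A baseline clamp (Clamp1) was followed by a second clamp (Clamp2) with vehicle or drug i.v. The drug was given as a low dose (1000 μg kg−1 + 50 μg kg min−1) or a high dose (6000 μg kg−1 + 300 μg kg min−1). Steady-state glucose infusion rate for euglycemia was recorded, with plasma glucose, human insulin and total insulin; mean ± SEM, n = 4–5/group.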

[9] = biological target: MAP kinase-activated protein kinase 2 (Homo sapiens) (UniProt P49137); assay: Inhibition of MAPK Activated Protein Kinase-2 (unknown origin) at 10 uM relative to control
[10] = Inhibition of […] mouse thymoma viral oncogene homolog 1 (unknown origin) at 10 uM relative to control; details: Homo sapiens, condition thrombotic disease
[11] = biological target: MAP kinase-interacting serine/threonine-protein kinase 1 (Homo sapiens) (UniProt Q9BUB5); assay: Inhibition of human MNK1 at 10 uM relative to control
[12] = Toxicity in Sprague-Dawley rat hyperinsulinemic-euglycemic glucose clamp model assessed as change in heart rate at 6000 ug/kg/min, iv for 2 mins followed by 300 ug/kg/min, iv for 28 mins; type: organism-based; details: in vivo, 0.5 h, time 30 min
How it was run: (§2)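 Anesthetized rats underwent two consecutive hyperinsulinemic–euglycemic clamps with human insulin infusion: a baseline Clamp1, then Clamp2 with vehicle or AZD6482 i.v. (n = 4–5/group). Blood pressure and heart rate were followed during control periods and after drug administration. Steady-state glucose infusion rate maintained euglycemia.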

[13] = Toxicity in Sprague-Dawley rat hyperinsulinemic-euglycemic glucose clamp model assessed as change in heart rate at 1000 ug/kg/min, iv for 2 mins followed by 50 ug/kg/min, iv for 28 mins; type: organism-based; details: in vivo, 0.5 h, time 30 min; how it was run: as §2
[14] = biological target: Protein kinase C zeta type (Homo sapiens) (UniProt Q05513); assay: Inhibition of human PKCz at 10 uM relative to control
[15] = biological target: Serine/threonine-protein kinase PLK1 (Homo sapiens, UniProt P53350); assay: Inhibition of human PLK
[16] = biological target: Serine/threonine-protein kinase mTOR (Homo sapiens, UniProt P42345); assay: Inhibition of mTOR (unknown origin)
Canis familiaris = assay: Antithrombotic activity in Beagle dog model of arterial thrombosis and bleeding assessed as blood loss at 0.005 to 0.24 ug/kg/min, iv via bolus for 29 mins and measured for 15 mins; type: functional, organism-based; details: Canis lupus familiaris
How it was run: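 Modified Folts' model of thrombosis in a damaged, stenosed femoral artery of anesthetized dogs. Animals first received saline vehicle. Consecutive i.v. doses then followed, each given over a 30-min period as a bolus (0.03–1.3 μg kg−1) plus an infusion (0.005–0.24 μg kg min−1). Read-outs were cyclic flow reductions, expressed as % restoration of blood flow, plus bleeding time, blood loss and plasma drug exposure. Mean ± SEM, n = 6.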

[17] = biological target: Serine/threonine-protein kinase Nek7 (Homo sapiens) (UniProt Q8TDX7); assay: Inhibition of human NEK7 at 10 uM relative to control
[18] = biological target: Glycogen synthase kinase-3 beta (Homo sapiens) (UniProt P49841); assay: Inhibition of human GSK3b at 10 uM relative to control
Homo sapiens = organism: Homo sapiens; assay: Inhibition of human CDK2/Cyclin A at 10 uM relative to control
[19] = biological target: Dual specificity mitogen-activated protein kinase kinase 1 (Homo sapiens) (UniProt Q02750); assay: Inhibition of mitogen activated protein kinase kinase 1 (unknown origin) at 10 uM relative to control
Rattus norvegicus [20] = assay: Insulin sensitizing activity in Sprague-Dawley rat hyperinsulinemic-euglycemic glucose clamp model assessed as basal glucose level during infusion of human insulin at 6000 ug/kg/min, iv for 2 mins followed by 300 ug/kg/min, iv for 28 mins by colorimetry (reference value: 8.1 +/- 0.7 mM); type: functional; details: time 30 min, 0.5 h; how it was run: as §1
[21] = biological target: Serine/threonine-protein kinase Nek6 (Homo sapiens) (UniProt Q9HC98); assay: Inhibition of human NEK6 at 10 uM relative to control
[22] = biological target: Serine/threonine-protein kinase Sgk1 (Homo sapiens) (UniProt O00141); assay: Inhibition of human SGK at 10 uM relative to control
[23] = biological target: Dual specificity tyrosine-phosphorylation-regulated kinase 1A (Rattus norvegicus) (UniProt Q63470); assay: Inhibition of rat DYRK1A at 10 uM relative to control
[24] = biological target: Mitogen-activated protein kinase 12 (Homo sapiens) (UniProt P53778); assay: Inhibition of human MAPK12 at 10 uM relative to control
[25] = biological target: Ribosomal protein S6 kinase alpha-5 (Homo sapiens) (UniProt O75582); assay: Inhibition of human MSK1 at 10 uM relative to control
Rattus norvegicus [26] = assay: Insulin sensitizing activity in Sprague-Dawley rat hyperinsulinemic-euglycemic glucose clamp model assessed as glucose level during infusion of human insulin at 6000 ug/kg/min, iv for 2 mins followed by 300 ug/kg/min, iv for 28 mins measured during clamp 1 by colorimetry (reference value: 8.4 +/- 0.8 mM); type: functional; details: time 30 min, 0.5 h; how it was run: as §1
[27] = biological target: Ribosomal protein S6 kinase alpha-3 (Homo sapiens) (UniProt P51812); assay: Inhibition of human MAPKAPK1B at 10 uM relative to control
Rattus norvegicus [28] = assay: Insulin sensitizing activity in Sprague-Dawley rat hyperinsulinemic-euglycemic glucose clamp model assessed as human insulin level during infusion of human insulin at 6000 ug/kg/min, iv for 2 mins followed by 300 ug/kg/min, iv for 28 mins measured during clamp 2 (reference value: 1.8 +/- 0.1 nM); type: functional; details: time 30 min, 0.5 h; how it was run: as §1
[29] = biological target: Protein kinase C alpha type (Homo sapiens) (UniProt P17252); assay: Inhibition of human PKCa at 10 uM relative to control

MAP kinase-interacting serine/threonine-protein kinase 1 (Homo sapiens), sequence (Q9BUB5 whole entry, looked up): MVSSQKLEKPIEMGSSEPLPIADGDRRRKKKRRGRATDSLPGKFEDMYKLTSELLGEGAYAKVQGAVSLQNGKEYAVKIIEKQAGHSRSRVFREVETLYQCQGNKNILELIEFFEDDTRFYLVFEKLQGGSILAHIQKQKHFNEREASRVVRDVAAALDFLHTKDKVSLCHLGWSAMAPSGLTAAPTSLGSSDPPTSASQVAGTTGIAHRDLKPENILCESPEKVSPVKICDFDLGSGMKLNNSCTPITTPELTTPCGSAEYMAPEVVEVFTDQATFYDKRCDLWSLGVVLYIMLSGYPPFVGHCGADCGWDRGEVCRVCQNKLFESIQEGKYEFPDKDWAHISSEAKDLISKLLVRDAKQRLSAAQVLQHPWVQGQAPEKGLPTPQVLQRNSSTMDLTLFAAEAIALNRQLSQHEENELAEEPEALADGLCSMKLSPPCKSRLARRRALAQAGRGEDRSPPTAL
Serine/threonine-protein kinase Sgk1 (Homo sapiens), sequence (O00141 whole entry): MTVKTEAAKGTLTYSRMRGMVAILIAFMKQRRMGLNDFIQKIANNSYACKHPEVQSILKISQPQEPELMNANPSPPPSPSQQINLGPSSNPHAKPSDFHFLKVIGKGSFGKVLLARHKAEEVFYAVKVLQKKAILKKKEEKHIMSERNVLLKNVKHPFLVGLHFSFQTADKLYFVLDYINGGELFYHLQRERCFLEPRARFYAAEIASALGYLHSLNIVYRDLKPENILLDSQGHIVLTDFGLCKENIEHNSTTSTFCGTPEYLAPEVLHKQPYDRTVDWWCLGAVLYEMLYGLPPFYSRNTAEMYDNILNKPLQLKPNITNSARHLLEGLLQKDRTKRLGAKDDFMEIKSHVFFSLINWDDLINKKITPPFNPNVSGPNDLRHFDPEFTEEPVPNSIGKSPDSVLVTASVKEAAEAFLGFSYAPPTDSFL
Protein kinase C zeta type (Homo sapiens), sequence (Q05513 whole entry): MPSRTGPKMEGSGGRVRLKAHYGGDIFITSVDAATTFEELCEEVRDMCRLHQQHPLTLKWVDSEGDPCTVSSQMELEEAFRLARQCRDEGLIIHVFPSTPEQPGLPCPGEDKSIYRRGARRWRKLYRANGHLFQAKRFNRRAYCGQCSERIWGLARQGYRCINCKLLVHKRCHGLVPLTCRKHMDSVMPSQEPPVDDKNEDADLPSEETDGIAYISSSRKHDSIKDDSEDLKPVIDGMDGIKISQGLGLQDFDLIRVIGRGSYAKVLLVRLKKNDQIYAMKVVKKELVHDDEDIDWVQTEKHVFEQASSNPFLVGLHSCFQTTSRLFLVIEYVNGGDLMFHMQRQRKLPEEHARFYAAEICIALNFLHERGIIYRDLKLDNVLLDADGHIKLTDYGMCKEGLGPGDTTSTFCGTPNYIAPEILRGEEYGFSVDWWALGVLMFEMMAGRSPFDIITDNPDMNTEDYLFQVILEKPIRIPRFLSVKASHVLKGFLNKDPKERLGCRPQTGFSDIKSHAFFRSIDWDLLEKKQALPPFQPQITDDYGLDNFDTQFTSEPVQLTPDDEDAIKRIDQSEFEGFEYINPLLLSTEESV
Serine-protein kinase ATM, sequence (Q13315 whole entry): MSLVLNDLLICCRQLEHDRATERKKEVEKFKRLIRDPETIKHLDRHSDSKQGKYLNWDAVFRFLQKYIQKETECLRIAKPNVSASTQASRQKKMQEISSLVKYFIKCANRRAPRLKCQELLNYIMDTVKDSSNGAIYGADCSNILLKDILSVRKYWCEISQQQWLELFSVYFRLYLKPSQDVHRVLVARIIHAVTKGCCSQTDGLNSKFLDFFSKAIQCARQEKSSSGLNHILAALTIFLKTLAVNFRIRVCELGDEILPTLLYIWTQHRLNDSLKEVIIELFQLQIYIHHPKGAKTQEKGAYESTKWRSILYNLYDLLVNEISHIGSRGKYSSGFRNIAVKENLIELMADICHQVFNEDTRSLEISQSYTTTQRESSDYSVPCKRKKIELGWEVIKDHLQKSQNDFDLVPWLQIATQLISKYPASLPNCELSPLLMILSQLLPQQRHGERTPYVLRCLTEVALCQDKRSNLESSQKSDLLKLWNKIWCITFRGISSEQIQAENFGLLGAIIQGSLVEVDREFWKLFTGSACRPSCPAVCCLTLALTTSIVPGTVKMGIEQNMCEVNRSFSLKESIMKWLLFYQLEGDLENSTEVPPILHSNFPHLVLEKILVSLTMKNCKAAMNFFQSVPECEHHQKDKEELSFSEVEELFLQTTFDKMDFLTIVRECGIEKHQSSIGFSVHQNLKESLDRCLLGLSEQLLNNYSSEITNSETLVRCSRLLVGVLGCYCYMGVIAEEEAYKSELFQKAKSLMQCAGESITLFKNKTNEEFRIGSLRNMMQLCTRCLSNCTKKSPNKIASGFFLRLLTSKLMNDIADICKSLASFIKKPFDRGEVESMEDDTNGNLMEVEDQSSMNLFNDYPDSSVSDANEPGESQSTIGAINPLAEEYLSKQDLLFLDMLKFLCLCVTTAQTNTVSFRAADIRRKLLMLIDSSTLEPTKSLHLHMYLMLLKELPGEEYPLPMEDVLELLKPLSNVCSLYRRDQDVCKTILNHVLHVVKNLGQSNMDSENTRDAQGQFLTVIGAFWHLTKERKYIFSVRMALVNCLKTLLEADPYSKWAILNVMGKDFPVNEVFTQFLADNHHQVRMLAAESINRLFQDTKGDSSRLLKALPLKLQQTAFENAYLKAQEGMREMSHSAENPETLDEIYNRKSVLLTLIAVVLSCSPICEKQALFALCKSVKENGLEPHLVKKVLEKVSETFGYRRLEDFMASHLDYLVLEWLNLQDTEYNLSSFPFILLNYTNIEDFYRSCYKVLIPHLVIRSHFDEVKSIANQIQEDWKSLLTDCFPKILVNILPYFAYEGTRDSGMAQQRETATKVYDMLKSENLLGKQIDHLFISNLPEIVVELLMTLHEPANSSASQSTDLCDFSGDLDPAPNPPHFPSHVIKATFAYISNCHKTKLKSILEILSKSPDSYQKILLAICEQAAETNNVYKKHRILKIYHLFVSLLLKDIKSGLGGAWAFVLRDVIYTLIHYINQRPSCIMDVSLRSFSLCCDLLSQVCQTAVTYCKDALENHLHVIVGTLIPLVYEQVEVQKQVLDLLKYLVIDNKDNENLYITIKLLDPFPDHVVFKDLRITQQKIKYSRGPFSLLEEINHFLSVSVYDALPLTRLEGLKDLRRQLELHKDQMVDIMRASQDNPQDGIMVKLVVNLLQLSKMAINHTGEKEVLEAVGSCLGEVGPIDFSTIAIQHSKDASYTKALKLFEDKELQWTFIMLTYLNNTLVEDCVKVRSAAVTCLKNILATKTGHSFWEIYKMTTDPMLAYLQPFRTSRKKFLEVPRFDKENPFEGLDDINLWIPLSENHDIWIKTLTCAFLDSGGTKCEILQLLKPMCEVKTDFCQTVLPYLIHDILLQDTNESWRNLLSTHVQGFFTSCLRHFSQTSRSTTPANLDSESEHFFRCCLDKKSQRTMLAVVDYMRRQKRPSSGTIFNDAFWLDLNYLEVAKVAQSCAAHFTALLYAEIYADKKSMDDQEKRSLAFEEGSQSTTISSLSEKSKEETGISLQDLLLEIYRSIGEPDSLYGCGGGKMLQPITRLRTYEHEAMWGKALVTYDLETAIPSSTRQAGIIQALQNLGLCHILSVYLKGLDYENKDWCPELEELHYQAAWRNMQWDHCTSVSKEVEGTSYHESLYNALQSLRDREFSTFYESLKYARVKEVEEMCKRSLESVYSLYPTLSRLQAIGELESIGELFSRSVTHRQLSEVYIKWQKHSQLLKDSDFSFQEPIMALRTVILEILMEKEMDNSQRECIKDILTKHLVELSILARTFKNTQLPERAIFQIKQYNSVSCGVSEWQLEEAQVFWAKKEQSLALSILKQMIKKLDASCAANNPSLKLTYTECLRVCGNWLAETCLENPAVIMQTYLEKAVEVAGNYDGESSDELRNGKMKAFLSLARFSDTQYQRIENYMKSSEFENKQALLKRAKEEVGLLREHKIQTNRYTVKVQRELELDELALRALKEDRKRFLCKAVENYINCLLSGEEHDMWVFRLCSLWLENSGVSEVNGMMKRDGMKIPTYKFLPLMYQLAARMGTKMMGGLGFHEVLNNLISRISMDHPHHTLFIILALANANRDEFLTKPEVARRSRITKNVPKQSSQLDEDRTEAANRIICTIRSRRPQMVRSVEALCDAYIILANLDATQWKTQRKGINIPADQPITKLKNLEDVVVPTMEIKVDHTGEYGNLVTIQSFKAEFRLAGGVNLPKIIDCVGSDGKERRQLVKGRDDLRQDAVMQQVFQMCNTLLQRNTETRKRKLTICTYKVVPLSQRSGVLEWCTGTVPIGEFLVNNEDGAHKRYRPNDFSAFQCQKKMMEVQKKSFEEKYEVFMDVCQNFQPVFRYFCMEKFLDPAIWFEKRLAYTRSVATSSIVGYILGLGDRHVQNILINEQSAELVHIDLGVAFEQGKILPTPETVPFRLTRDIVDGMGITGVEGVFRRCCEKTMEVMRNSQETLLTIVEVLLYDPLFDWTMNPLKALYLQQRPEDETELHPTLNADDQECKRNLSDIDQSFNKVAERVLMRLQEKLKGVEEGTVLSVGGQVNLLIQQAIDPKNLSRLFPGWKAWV
Dual specificity mitogen-activated protein kinase kinase 1 (Homo sapiens), sequence (Q02750 whole entry, the tested form may be a part): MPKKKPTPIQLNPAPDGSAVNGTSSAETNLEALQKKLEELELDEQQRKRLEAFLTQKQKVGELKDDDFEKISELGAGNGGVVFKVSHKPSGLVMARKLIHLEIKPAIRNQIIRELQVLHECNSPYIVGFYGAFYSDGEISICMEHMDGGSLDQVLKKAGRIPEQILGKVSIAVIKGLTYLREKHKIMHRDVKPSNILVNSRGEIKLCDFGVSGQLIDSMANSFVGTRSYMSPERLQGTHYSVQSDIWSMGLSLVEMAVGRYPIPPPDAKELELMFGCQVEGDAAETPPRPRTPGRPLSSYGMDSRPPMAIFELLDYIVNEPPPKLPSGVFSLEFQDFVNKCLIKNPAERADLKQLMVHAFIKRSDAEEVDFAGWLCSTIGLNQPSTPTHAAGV

- IC50 [1]: > 30 µM
- inhibition [2]: -9.4%
- inhibition [4]: 7.6%
- fraction unbound [5]: 0.08
- inhibition [7]: -2.9%
- inhibition [9]: 13%
- inhibition [11]: -9.8%
- inhibition [14]: 13%
- IC50 [15]: 84 µM
- IC50 [16]: 8 µM
- inhibition [17]: 7.1%
- inhibition [18]: 21%
- inhibition (Homo sapiens): -1.6%
- inhibition [19]: 11%
- inhibition [21]: 2.5%
- inhibition [22]: -5.8%
- inhibition [23]: 9%
- inhibition [24]: 3.4%
- inhibition [25]: -4.2%
- inhibition [27]: 15%
- inhibition [29]: -0.9%
Structure (SMILES): Cc1cc([C@@H](C)Nc2ccccc2C(=O)O)c2nc(N3CCOCC3)cc(=O)n2c1 [AZD-6482]
- inhibition [3]: 6.9%
- Activity [6]: Non-Toxic
- Activity (Rattus norvegicus [8]): 2.2 nM
- inhibition at 10 µM [10]: 2.1%
- Activity [12]: Non-Toxic
- Activity [13]: Non-Toxic
- Activity (Canis familiaris): inactive
- Activity (Rattus norvegicus [20]): 7.7 mM
- Activity (Rattus norvegicus [26]): 7.6 mM
- Activity (Rattus norvegicus [28]): 2.3 nM
